According to ChEMBL document CHEMBL1146843, “Synthesis and properties of benzo[a]phenoxazinium chalcogen analogues as novel broad-spectrum antimicrobial photosensitizers” (J Med Chem, 2006):

Key:
[1] = tested on: Escherichia coli; assay: Photodynamic inactivation of Escherichia coli ATCC 25922 at the fluence of 80 J/cm2 light at 5 uM after 10 mins; assay type: functional
In short: (§1)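 Exponential cultures were used: bacteria about 10^8 cells/mL in BHI, Candida in YM. Cells were dark-incubated with dye for 10 min at room temperature, then washed and resuspended in PBS without Ca2+/Mg2+. Illumination used 30-nm band-pass red light (630, 652 or 660 ± 15 nm per dye) at 60–100 mW/cm2 and room temperature. Ten-fold serial dilutions were plated on BHI agar at 37 °C overnight. CFU survival was expressed relative to untreated cells, in triplicate.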

[2] = tested on: Candida albicans; assay: Cellular uptake in Candida albicans ATCC 18804 at 20 uM after 10 mins; assay type: functional, organism-based
In short: (§2)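 Exponential-phase cells (bacteria in BHI, yeast in YM, 37 °C, 150 rpm) were incubated with dye in the dark for 10 min at room temperature. Centrifugation at 1550g for 6 min removed unbound dye, and pellets were resuspended in PBS without Ca2+/Mg2+. Pellets were dissolved in 10% SDS for ≥24 h. Fluorescence peak height was read at the dye-specific excitation and emission, against SDS calibration curves. Means of three experiments.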

[3] = tested on: Enterococcus faecalis; assay: Photodynamic inactivation of Enterococcus faecalis ATCC 29212 at the fluence of 80 J/cm2 light at 2 uM after 10 mins; assay type: functional; in short: as §1
[4] = tested on: Candida albicans; assay: Photodynamic inactivation of Candida albicans ATCC 18804 at the fluence of 80 J/cm2 light at 20 uM after 10 mins; assay type: functional; in short: as §1
[5] = Partition coefficient, log P at pH 7.4; assay type: physicochemical; details: octanol/water
[6] = tested on: Escherichia coli; assay: Cellular uptake in Escherichia coli ATCC 25922 at 5 uM after 10 mins; assay type: functional, organism-based; in short: as §2
[7] = tested on: Enterococcus faecalis; assay: Photodynamic inactivation of Enterococcus faecalis ATCC 29212 at the fluence of 64 J/cm2 light at 2 uM after 10 mins; assay type: functional; in short: as §1
[8] = tested on: Escherichia coli; assay: Photodynamic inactivation of Escherichia coli ATCC 25922 at the fluence of 64 J/cm2 light at 5 uM after 10 mins; assay type: functional; in short: as §1
[9] = tested on: Candida albicans; assay: Photodynamic inactivation of Candida albicans ATCC 18804 at the fluence of 64 J/cm2 light at 20 uM after 10 mins; assay type: functional; in short: as §1
[10] = tested on: Enterococcus faecalis; assay: Photodynamic inactivation of Enterococcus faecalis ATCC 29212 at the fluence of 8 J/cm2 light at 2 uM after 10 mins; assay type: functional; in short: as §1
[11] = tested on: Enterococcus faecalis; assay: Cellular uptake in Enterococcus faecalis ATCC 29212 at 2 uM after 10 mins; assay type: functional, organism-based; in short: as §2
[12] = tested on: Escherichia coli; assay: Photodynamic inactivation of Escherichia coli ATCC 25922 at the fluence of 32 J/cm2 light at 5 uM after 10 mins; assay type: functional; in short: as §1
[13] = tested on: Candida albicans; assay: Photodynamic inactivation of Candida albicans ATCC 18804 at the fluence of 4 J/cm2 light at 20 uM after 10 mins; assay type: functional; in short: as §1

logD [5] | Structure (SMILES) | Activity [1] [%] | Drug uptake [2] [%] | Activity [3] [%] | Activity [4] [%] | Drug uptake [6] [%] | Activity [7] [%] | Activity [8] [%] | Activity [9] [%] | Activity [10] [%] | Drug uptake [11] [%] | Activity [12] [%] | Activity [13] [%]
2.69 | CC/N=c1/cc2oc3cc(N(CC)CC)ccc3nc-2c2ccccc12.Cl | 90 | 75 | 95 | >97 |  |  |  |  |  |  |  | 
2.76 | CC/N=c1/cc2sc3cc(N(CC)CC)ccc3nc-2c2ccccc12.Cl |  |  |  |  | 75 | >99.9 | >99 | >98 |  |  |  | 

Structure (SMILES) | logD [5] | Activity [1] [%] | Drug uptake [2] [%] | Activity [3] [%] | Activity [4] [%] | Drug uptake [6] [%] | Activity [7] [%] | Activity [8] [%] | Activity [9] [%] | Activity [10] [%] | Drug uptake [11] [%] | Activity [12] [%] | Activity [13] [%]
CC/N=c1/cc2[se]c3cc(N(CC)CC)ccc3nc-2c2ccccc12.Cl | 2.08 |  |  |  |  |  |  |  |  | >99.999 | 75 | >100 | > 99
